# Measurements of several laboratories.
# Lines come from different studies, so protocols differ.
SMILES,target or system,test,test system,conditions,endpoint,result
Cc1ncc2n1-c1ccc(Cl)cc1C(c1ccccc1F)=NC2,,metabolic stability,"dog, hepatocytes",,half-life,36.9 min
CC(C)CC(=O)OC[C@H]1O[C@@](C#N)(c2ccc3c(N)ncnn23)[C@H](O)[C@@H]1O,,metabolic stability,"dog, plasma",5 µM,half-life,> 186 min
CC(=O)c1c(C)c2cnc(Nc3ccc(C4CCN(CCS(C)(=O)=O)CC4)cn3)nc2n(C2CCCC2)c1=O,,metabolic stability,"dog, liver S9",,half-life,103 min
O=C(O)CCCOc1ccc(F)cc1-c1cc(-c2ccccc2C(F)(F)F)n(-c2ccccc2)n1,,general toxicity,rat,"intravenous, 25 µg/kg, single dose",NOAEL,≥ 0.025 mg/kg
CC(=O)Oc1ccc(C=CC(=O)O)cc1OC(C)=O,HaCaT,"cell growth or viability, MTT",,24 h,CC50,> 250 µM
Cc1ccc2cc(N3CCC4(O)C(=O)c5cc(C)c(C)cc5N=C34)ccc2n1 (centres unmarked),,general toxicity,rat,"intravenous, multiple doses",NOAEL,≥ 20 mg/kg
COC(=O)C=Cc1ccc(OC(C)=O)c(OC(C)=O)c1,HaCaT,"cell growth or viability, MTT",,24 h,CC50,201 µM
COc1cc(C2C3=C(COC3=O)N(CCO)c3cc4c(cc32)CCC4)cc(OC)c1OC (centres unmarked),,general toxicity,female Sprague-Dawley rat,"intraperitoneal, single dose",MTD,≥ 400 mg/kg
